T cruzi growth-1 – T. cruzi intracellular proliferation inhibitors, primary screen, cell-based, beta-gal Tulahuen parasites, NIH3T3 host, luminescence. T. cruzi beta-gal in NIH3T3, GalScreen luminescence, 90 h. inhibition, % at 8.34 µM. 77,000 compounds, 5.9% hits;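 active = mean inhibition above about 93%, with at least 55% of replicates each passing it, limit read from the data, passing the limit was not always enough; inconclusive = only one of those two conditions holds; inactive = neither condition holds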
KDM4C inh – inhibitors of GASC-1 (KDM4C) histone demethylase, primary screen, biochemical, single concentration HTS. Lysine-specific demethylase 4C (Homo sapiens), Q9H3R0. GST-KDM4C 2-372, H3K9me3 peptide, LANCE TR-FRET. inhibition, % at 12.5 µM. 96,000 compounds, 0.15% hits;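 active = mean replicate inhibition above about 25%, with at least 55% of replicates also reaching it, limit read from the data, passing the limit was not always enough; inconclusive = only one of those two conditions met; inactive = neither condition met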
Target sequence (Q9H3R0 2-372 limits assumed): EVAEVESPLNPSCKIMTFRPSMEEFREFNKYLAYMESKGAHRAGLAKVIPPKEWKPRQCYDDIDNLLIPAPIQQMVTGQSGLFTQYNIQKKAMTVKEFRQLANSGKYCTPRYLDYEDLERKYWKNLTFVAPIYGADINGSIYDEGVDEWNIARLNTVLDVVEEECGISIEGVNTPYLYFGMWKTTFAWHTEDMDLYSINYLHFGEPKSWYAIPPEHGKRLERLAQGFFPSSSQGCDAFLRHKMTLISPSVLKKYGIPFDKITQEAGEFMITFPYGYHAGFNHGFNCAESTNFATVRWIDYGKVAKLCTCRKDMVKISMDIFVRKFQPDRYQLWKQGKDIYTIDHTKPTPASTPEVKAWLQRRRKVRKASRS
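Test system – GST-tagged GASC-1 (JMJD2C) catalytic fragment, aa 2-372 · Medium – HEPES buffer, pH 7.5, plus ascorbate · Reagent – H3K9me3 peptide with Fe(II)/2OG · Compound – one test concentration per compound · Timing – 30 min reaction, 60 min detection, RT · Technique – TR-FRET with Eu antibody and ULight streptavidin, EDTA stop · Read-out basis – inhibition from TR-FRET ratio decrease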
IDH1 mut inh – inhibitors of IDH1 R132H reductase, primary screen, biochemical, plate reader, single point; Isocitrate dehydrogenase [NADP] cytoplasmic (Homo sapiens), O75874; diaphorase/resazurin fluorescence, 60 min; inhibition, % at 10 µM; 70,000 compounds, 0.18% hits; in the data active = inhibition above about 34%; inconclusive = no clear call, values can overlap the other calls; inactive = below about 11%
T cruzi growth-2 – T. cruzi intracellular proliferation inhibitors, confirmation, cell-based, NIH3T3 host, beta-gal parasite, luminescence, cherry-pick; shares compounds with T cruzi growth-1; T. cruzi beta-gal in NIH3T3, GalScreen luminescence, 90 h; inhibition, % at 8.35 µM; 5,600 compounds, 72% hits;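 active = mean replicate inhibition above about 95% and at least 55% of replicates individually reaching it, limit read from the data; inconclusive = only one of the two criteria is met; inactive = neither criterion is met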
T cruzi growth-3 – inhibitors of intracellular T. cruzi replication, confirmation, NIH3T3 host cells, beta-gal parasites, cherry-pick, set 2. shares compounds with T cruzi growth-1. T. cruzi beta-gal in NIH3T3, GalScreen luminescence, 90 h. inhibition, % at 2.09 µM. 5,600 compounds, 21% hits. AID 651740, 2012;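 active = mean inhibition above about 95%, with at least 55% of replicates also reaching it, limit read from the data; inconclusive = meets just one of the two conditions; inactive = meets neither condition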
NIH3T3 tox – cytotoxicity in mouse NIH/3T3 fibroblasts, confirmation, cytotoxicity control for T. cruzi proliferation inhibitor project, cell-based, cherry-pick, single point | shares compounds with T cruzi growth-1 | NIH/3T3 viability, CellTiter-Glo ATP luminescence, 90 h | cytotoxicity (signal decrease), % at 8.35 µM | 5,600 compounds, 14% hits;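 active = mean signal decrease across replicates above about 35% based on untreated-well scatter, with enough replicates individually passing, limit read from the data; inconclusive = no rule stated though some were filed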
3T3 cytotox 2 – NIH/3T3 fibroblast cytotoxicity, confirmation, cytotoxicity control, cell-based, cherry-pick, single point, set 2; shares compounds with T cruzi growth-1; inhibition, % at 24.9 µM; NIH/3T3 viability, CellTiter-Glo ATP luminescence, 90 h; 5,600 compounds, 56% hits;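 active = mean loss of cell viability signal at or above a set limit, and enough replicates individually reaching it; inconclusive = meets only the mean limit or only the replicate share; inactive = meets neither condition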
Numbers stand for hits; - = inactive; ? = inconclusive; . = no result shown. Many of the other results were omitted from the sample, so hits are more common in it than they were.

SMILES	T cruzi growth-1	KDM4C inh	IDH1 mut inh	T cruzi growth-2	T cruzi growth-3	NIH3T3 tox	3T3 cytotox 2
CN(CC(=O)Nc1ccc(Br)cc1F)S(=O)(=O)c1ccc(F)cc1	.	.	-	.	.	.	.
COc1ccc(-c2ccc3n(c2=O)C[C@H]2[C@H](CO)[C@@H](C(=O)N(C)C)N(CC4CCCC4)[C@@H]32)cc1	-	-	.	.	.	.	.
COc1ccc(S(=O)(=O)N(C)C[C@H]2OCCCC[C@H](C)Oc3ccc(NC(=O)Nc4ccccc4)cc3C(=O)N([C@H](C)CO)C[C@@H]2C)cc1	-	-	-	.	.	.	.
COc1ccccc1CNC(=O)C[C@H]1C[C@H]2c3cc(NC(=O)CC4CC4)ccc3O[C@H]2[C@H](CO)O1	-	-	-	.	.	.	.
CC(=O)c1cccc(NC(=O)COc2ccccc2C(=O)Nc2ccc3c(c2)oc2ccccc23)c1	.	.	-	.	.	.	.
N#C[C@@H]1[C@@H](c2ccc(-c3cccc(F)c3)cc2)[C@H](CO)N1C(=O)NC1CCCC1	97.3	-	.	104.8	-	-	38.1
CC(=O)c1ccc(NC(=O)CSc2nnc(-c3cccs3)n2-c2ccccc2)cc1	.	.	-	.	.	.	.
COc1ccc(NC(=O)COc2ccc([N+](=O)[O-])cc2)cc1OC	.	.	-	.	.	.	.
COc1ccc(S(=O)(=O)Nc2ccc3c(c2)CC(=O)N([C@@H](C)CO)C[C@@H](C)[C@@H](CN(C)Cc2ccc(C(F)(F)F)cc2)O3)cc1	-	-	-	.	.	.	.
C/C=C/c1ccc([C@@H]2[C@@H](CO)N3CCCCN(C(=O)Nc4ccccc4F)C[C@@H]23)cc1	-	-	.	.	.	.	.
COc1ccc(S(=O)(=O)Nc2ccc3c(c2)C(=O)N([C@H](C)CO)C[C@H](C)[C@@H](CN(C)S(=O)(=O)c2ccc(C)cc2)OCCCC[C@@H](C)O3)cc1	.	-	-	.	.	.	.
C[C@@H]1CN([C@@H](C)CO)C(=O)c2cccc(NS(=O)(=O)c3cn(C)cn3)c2O[C@H]1CN(C)CC1CCCCC1	-	-	.	.	.	.	.
COCC(=O)Nc1ccc2c(c1)[C@H]1C[C@H](CC(=O)NCc3ccccc3OC)O[C@@H](CO)[C@H]1O2	100.7	-	-	-	-	-	-
COc1ccc(S(=O)(=O)Nc2ccc3c(c2)C(=O)N([C@H](C)CO)C[C@@H](C)[C@@H](CN(C)S(=O)(=O)c2ccc(F)cc2)OCCCC[C@H](C)O3)cc1	95	-	.	108	-	-	-
CCCN(C)C[C@H]1OCCCC[C@@H](C)Oc2ccc(NC(=O)Nc3ccc(F)cc3)cc2C(=O)N([C@H](C)CO)C[C@@H]1C	100	-	.	101	-	-	-
Cc1ccccc1S(=O)(=O)N1CC[C@@H]2[C@H](CO)Nc3ccc(-c4cccc(C#N)c4)cc3[C@@H]21	-	-	.	.	.	.	.
COc1ccccc1CNC(=O)C[C@@H]1CC[C@@H](NC(C)=O)[C@H](CO)O1	?	-	-	-	-	-	-
O=C(Nc1ccccc1F)N1CCCCN2[C@H](C1)[C@H](c1ccc(C#Cc3cccnc3)cc1)[C@@H]2CO	-	-	.	.	.	.	.
C[C@@H]1CCCCO[C@@H](CN(C)Cc2ccncc2)[C@H](C)CN([C@H](C)CO)C(=O)c2cc(NC(=O)Nc3cccc4ccccc34)ccc2O1	98	-	-	108	-	-	-
COc1ccc(S(=O)(=O)Nc2ccc3c(c2)CC(=O)N([C@H](C)CO)C[C@@H](C)[C@H](CN(C)Cc2ccc(C(F)(F)F)cc2)O3)cc1	?	-	-	102	-	-	59
C[C@H](CO)N1C[C@H](C)[C@H](CN(C)Cc2ccc(Cl)c(Cl)c2)Oc2ccc(NC(=O)Nc3cccc4ccccc34)cc2C1=O	-	-	-	.	.	.	.
COc1ccc(NC(=O)Nc2ccc3c(c2)[C@H]2C[C@@H](CC(=O)NCCc4ccccc4)O[C@@H](CO)[C@H]2O3)cc1	157	-	-	112	98	-	-
CCn1c(SCC(=O)Nc2cc(C(F)(F)F)ccc2Cl)nnc1-c1ccccc1F	.	.	-	.	.	.	.
Cc1ccc(-c2ccc([C@@H]3[C@H]4CN(S(=O)(=O)c5cccc(C)c5)CCCCN4[C@H]3CO)cc2)cc1	?	.	.	104	-	-	46

Compound activity: PubChem BioAssay, Broad Institute
